What was measured:
[1] = system: primary murine hippocampal neurons; assay: Dendritic spine density; format: cell-based, mouse; settings: K252a 200 nM or LY294002 1 μM, Syn3 0.2 μM, BDNF 25 ng/mL 24 hours; n = 15 neurons
[2] = system: Akt, GSK3α/β, S6K, S6 phosphorylation in primary murine hippocampal neurons; format: cell-based, mouse; settings: K252a 200 nM or LY294002 1 μM for 1 hour, then Syn3 0.2 μM, BDNF 25 ng/mL 20 min; n = 5
[3] = system: primary murine hippocampal neurons; assay: PSD-95 puncta formation in vitro; format: cell-based, mouse; settings: for effect of inhibitor on the effects of Syn3 (PSD-95 puncta): K252a 200 nM or LY294002 1 μM for 1 hour; for effect of inhibitor on the effects of Syn3 (PSD-95 puncta) / BDNF+Syn3–induced PSD-95 puncta formation with inhibitor: then Syn3 0.2 μM, BDNF 25 ng/mL 24 hours; for BDNF+Syn3–induced PSD-95 puncta formation with inhibitor: K252a 200 nM or LY294002 1 μM, n = 20 neurons
Outline: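 Primary murine hippocampal neurons were pretreated with test compound (0.2 µM) for 20 min, some first with K252a (200 nM) or LY294002 (1 µM) for 1 hour, then given BDNF for 24 hours. Cells were fixed in 4% paraformaldehyde for 15 min and blocked in 0.3% Triton X-100/5% goat serum. Primary antibody ran overnight at 4°C, secondary 2 hours at room temperature. Puncta were counted per 10-µm second-order dendrite 35–45 µm from the soma.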

[4] = system: primary murine hippocampal neurons; assay: Synaptic density; format: cell-based, mouse; settings: K252a 200 nM or LY294002 1 μM, Syn3 0.2 μM, BDNF 25 ng/mL 24 hours; n = 20 neurons
[5] = system: C57BL/6J mice, corticosterone model of depression; assay: Sucrose preference test, corticosterone model; format: in vivo, mouse; settings: corticosterone 20 mg/kg s.c. daily for 21 days
Outline: (§1)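 C57BL/6J mice, 4–5 weeks old, equal numbers male and female. Corticosterone emulsified in propylene glycol given s.c. daily between 10:00 and 12:00 for 21 days; controls got vehicle. Test compound then given i.p. (1 or 10 mg/kg; in one series 1 mg/kg with testing 12 hours later, n = 9 per group). Mice acclimated to the testing room for 30 min.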

[6] = system: C57BL/6J mice, corticosterone model of depression; assay: Forced swim test, corticosterone model; format: in vivo, mouse; settings: corticosterone 20 mg/kg s.c. daily for 21 days
Outline: as §1

[7] = system: C57BL/6J mice, corticosterone model of depression; assay: Tail suspension test, corticosterone model; format: in vivo, mouse; settings: corticosterone 20 mg/kg s.c. daily for 21 days
Outline: as §1

TrkB signaling = settings: cited from earlier work
[8] = system: insulin receptor signaling; assay: Insulin-induced Akt-S6K signaling in primary hippocampal neurons; format: cell-based, mouse; settings: insulin 1 μg/mL, 20 min
Outline: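 Primary murine hippocampal neurons were pre-treated 20 min with test compound (0.2 µM) or vehicle, then with insulin (1 μg/mL) for 20 min. Cells were lysed in ice-cold RIPA for 30 min and centrifuged. Equal protein was run on SDS-PAGE and blotted to PVDF, blocked in 5% milk/TBS-T, then probed overnight at 4°C with primary antibodies and HRP secondaries. Data are mean ± SD.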

[9] = system: patients with conventional, treatment-resistant depression; settings: single infusion of sub-anesthetic dose; cited from earlier work
[10] = system: autophagy, BDNF-mTOR signaling pathway; settings: through the BDNF-mTOR signaling pathway; cited from earlier work
[11] = system: platelet-derived growth factor (PDGF) receptor signaling; assay: PDGF-induced Akt-S6K signaling in primary hippocampal neurons; format: cell-based, mouse; settings: PDGF-BB 25 ng/mL, 20 min
[12] = system: primary murine hippocampal neurons; assay: Sholl analysis of dendritic complexity/neurite outgrowth; format: cell-based, mouse; settings: BDNF 25 ng/mL, 24h; n = 26 neurons

Which results are given for COC(=O)[C@@]1(O)C[C@H]2O[C@]1(C)n1c3ccccc3c3c4c(c5c6ccccc6n2c5c31)C(=O)NC4 [K252a]?
density of dendritic spines, BDNF + Syn3 with inhibitor [1]: reversed; BDNF plus Syn3 stimulation of Akt and S6K phosphorylation with inhibitor [2]: blocked; effect of inhibitor on the effects of Syn3 (PSD-95 puncta) [3]: blocked the effects of Syn3; BDNF+Syn3–induced PSD-95 puncta formation with inhibitor [3]: reversed; effect of Syn3 on synaptic density with inhibitor [4]: blocked the effect of Syn3 on synaptic density

For C[C@]12C[C@H](O)[C@H]3[C@@H](CCC4=CC(=O)CC[C@@]43C)[C@@H]1CC[C@@H]2C(=O)CO [corticosterone], which “sucrose intake (effect of inducer)” value [5] is on record?
Its value is “decreased sucrose intake”.

What about the “immobility time (effect of inducer), forced swim test” value [6] of the same molecule?
Its value is “increased immobility time”.

And the “immobility time (effect of inducer), tail suspension test” value [7]?
The value was “increased immobility time”.

For O=c1cc(-c2ccccc2)oc2c(O)c(O)ccc12 [7,8-DHF, 7,8-dihydroxyflavone], which “TrkB signaling and antidepressant responses” value (TrkB signaling) is on record?
Its value is “stimulates TrkB signaling and promotes rapid antidepressant responses”.

Which “Akt and S6K phosphorylation” value [8] does the source give for insulin: recombinant insulin here?
The value was “increased Akt and S6K phosphorylation”.

Which “antidepressant effects in patients” value [9] does the source give for CNC1(c2ccccc2Cl)CCCCC1=O (centres unmarked) [ketamine] here?
Its value is “produces rapid antidepressant effects in patients with conventional, treatment-resistant depression”.

With CN[C@]1(c2ccccc2Cl)CCCCC1=O [esketamine] as the molecule, how does the autophagy [10] read?
The autophagy was “acts to inhibit autophagy”.

Which “density of dendritic spines, BDNF + Syn3 with inhibitor” value [1] does the source give for O=c1cc(N2CCOCC2)oc2c(-c3ccccc3)cccc12 [LY294002] here?
The value was “reversed”.

And the “BDNF plus Syn3 stimulation of Akt and S6K phosphorylation with inhibitor” value [2]?
Its value is “blocked”.

And the “effect of inhibitor on the effects of Syn3 (PSD-95 puncta)” value [3]?
Its value is “blocked the effects of Syn3”.

What about the “BDNF+Syn3–induced PSD-95 puncta formation with inhibitor” value [3] of the same molecule?
Its value is “reversed”.

And the “effect of Syn3 on synaptic density with inhibitor” value [4]?
Its value is “blocked the effect of Syn3 on synaptic density”.

B1: PDGF: recombinant platelet-derived growth factor (protein, UniProt P01127 82-190, looked up)
Platelet-derived growth …: SLGSLTIAEPAMIAECKTRTEVFEISRRLIDRTNANFLVWPPCVEVQRCSGCCNNRNVQCRPTQVQLRPVQVRKIEIVRKKPIFKKATVTLEDHLACKCETVAAARPVT
Which “Akt and S6K phosphorylation” value [11] does the source give for B1 here?
The value was “increased Akt and S6K phosphorylation”.

B2: brain-derived neurotrophic factor (protein, UniProt P23560 19-247, looked up)
Neurotrophic factor BDNF …: APMKEANIRGQGGLAYPGVRTHGTLESVNGPKAGSRGLTSLADTFEHVIEELLDEDQKVRPNEENNKDADLYTSRVMLSSQVPLEPPLLFLLEEYKNYLDAANMSMRVRRHSDPARRGELSVCDSISEWVTAADKKTAVDMSGGTVTVLEKVPVSKGQLKQYFYETKCNPMGYTKEGCRGIDKRHWNSQCRTTQSYVRALTMDSKKRIGWRFIRIDTSCVCTLTIKRGR
For B2, which “dendritic complexity and number of neurite crossings” value [12] is on record?
The value was “significantly enhanced dendritic complexity and the number of neurite crossings”.

What about the “number of PSD-95 puncta” value ([3]; BDNF 25 ng/mL, 24h) of the same molecule?
The value was “increased the number of PSD-95 puncta”.

From PMC11223518 (Science signaling, 2024)
